# XBP1 UPR activ: activators of adaptive arm of unfolded protein response (XBP1); CHO-XBP1 luciferase reporter, IRE1-XBP1 UPR activation, luminescence; percent of tunicamycin response, DMSO as zero; activation, % at 20 µM; 330,000 compounds, 0.33% hits; AID 463104;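 active means versus positive control, 20 µM dose yields 30% or more activation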;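 further: 100% = tunicamycin at 10 µg/mL and 0% = DMSO only wells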
#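 Material: CHO cell line with stable XBP1 luciferase reporter; schedule: 16-18 h cell attachment at 37 °C, then 6 h compound exposure; signal: glow luminescence from Steady-Glo reagent; medium: serum-containing F12 medium, 10% FBS; benchmarks: tunicamycin 10 µg/mL and vehicle-only wells; read-out: percent activation relative to tunicamycin reference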
# Beta2AR agonist: activates human beta-2 adrenergic receptor causing internalization; response, % (concentration not given with the values); Am2.2-beta2AR cells, FAP receptor internalization, flow cytometry; P07550; 340,000 compounds, 0.43% hits;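 active means response above a set limit, near 3 SD of response in nonfluorescent compounds, cut at about 42% in these data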
# Mdm2 MdmX PPI: disrupts the human Mdm2-MdmX interaction. O15151+Q00987. SaOS-2 split-luciferase Mdm2/MdmX complementation, luminescence. inhibition, % at 8 µM. 330,000 compounds, 3% hits;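 active means inhibition of at least 50% at 8 µM in the primary screen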
# Target sequence (O15151 whole entry, looked up): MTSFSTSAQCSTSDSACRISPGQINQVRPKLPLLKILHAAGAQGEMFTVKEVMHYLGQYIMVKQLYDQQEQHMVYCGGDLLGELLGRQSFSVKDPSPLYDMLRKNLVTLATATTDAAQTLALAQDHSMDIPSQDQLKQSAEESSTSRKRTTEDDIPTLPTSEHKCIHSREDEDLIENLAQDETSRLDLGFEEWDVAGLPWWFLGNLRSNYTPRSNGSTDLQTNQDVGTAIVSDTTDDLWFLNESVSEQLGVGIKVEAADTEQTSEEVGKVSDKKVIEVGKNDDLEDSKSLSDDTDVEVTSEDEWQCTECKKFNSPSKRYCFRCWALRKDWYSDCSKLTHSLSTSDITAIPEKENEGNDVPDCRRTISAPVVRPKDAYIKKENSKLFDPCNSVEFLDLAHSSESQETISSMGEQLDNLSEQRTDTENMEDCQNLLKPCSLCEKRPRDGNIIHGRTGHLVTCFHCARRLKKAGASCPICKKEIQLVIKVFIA
# Target sequence (Q00987 whole entry, looked up): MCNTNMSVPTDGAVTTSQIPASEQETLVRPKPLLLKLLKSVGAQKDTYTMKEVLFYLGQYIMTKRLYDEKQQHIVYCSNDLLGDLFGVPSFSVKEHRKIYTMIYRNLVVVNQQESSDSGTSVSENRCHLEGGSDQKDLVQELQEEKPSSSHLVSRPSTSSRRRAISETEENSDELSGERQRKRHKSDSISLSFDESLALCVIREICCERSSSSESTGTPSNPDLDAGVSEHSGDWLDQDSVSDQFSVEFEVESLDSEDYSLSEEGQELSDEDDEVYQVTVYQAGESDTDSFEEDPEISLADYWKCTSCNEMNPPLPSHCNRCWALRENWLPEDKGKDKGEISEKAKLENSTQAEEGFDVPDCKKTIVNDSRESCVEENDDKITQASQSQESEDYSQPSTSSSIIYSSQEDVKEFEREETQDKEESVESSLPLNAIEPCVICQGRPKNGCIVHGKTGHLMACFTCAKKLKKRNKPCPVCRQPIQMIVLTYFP
# Mdm2 ligase inh: inhibitors of human Mdm2 E3 ubiquitin ligase; AID 1230; Q00987; cell-based MDM2 ubiquitination luciferase reporter, 2 h; 0 = plate control, 100 = twice control, blank-subtracted; signal enhancement, % at 5 µM; 210,000 compounds, 0.11% hits;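 active means signal enhancement of 30% or more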;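 further: luminescence tracks abundance of the self-degrading MDM2-luciferase fusion protein; higher signal means inhibition of MDM2 E3 ligase activity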
#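 Assay system: mammalian cells stably expressing self-ubiquitinating, self-degrading MDM2 E3–luciferase fusion. Quantity: 2000 cells in each well. Medium: DMEM culture medium. Compound dosing: single-point 5 µM. Timing: cell settling 4 h, compound treatment 2 h, both 37 °C. Technique: luciferase luminescence. Read-out basis: percent signal gain over controls, blank-subtracted. Benchmarks: plate controls and plate blanks.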
# Dynein cargo inh: dynein cargo transport inhibition. 3617.4 mouse cells, GR-EGFP nuclear translocation imaging; test concentration mostly 20 µM; stimulated with dexamethasone, 1 µM; active compounds read low. z-score, hits read low. 220,000 compounds, 0.47% hits;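 active means plate z-score of nuclear minus cytoplasmic receptor signal below a set negative limit, without overly bright fluorescence or cell loss, cut at about -3.5 in these data, passing the limit was not always enough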;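 further: z-score of nuclear minus cytoplasmic ring GR-EGFP intensity difference per well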
#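 Schedule: 48 h induction, then 1 h compound, then 30 min agonist, 37 °C. Buffer or medium: tetracycline-free induction medium containing charcoal-stripped FBS. Reagent: 1.0 µM final dexamethasone stimulus. Evaluation: nuclear versus cytoplasmic GR-EGFP signal, averaged per well. Signal: high-content fluorescence imaging after fixation.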
# UPR CHOP act: apoptotic UPR (CHOP) activation | activation, % at 10 µM | 330,000 compounds, 0.34% hits | CHO-CHOP luciferase reporter, luminescence; percent of tunicamycin response over DMSO baseline;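 active means at 10 µM dose, activation of 40% or more, normalized to positive control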;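 further: 100% = tunicamycin at 10 µg/mL and 0% = DMSO alone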
#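 Assay system: CHO-CHOP cells, stable luciferase reporter of PERK-eIF2a-CHOP signalling / Buffer or medium: F12 plus 10% serum / Compound dosing: one dose, 10 µM in 0.5% DMSO / Times: 6 h compound treatment, 37 °C / Technique: luciferase luminescence / Read-out: % reporter activation, DMSO baseline versus tunicamycin full activation / Benchmarks: tunicamycin and DMSO controls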
# Mdm2-MdmX conf: human Mdm2/MdmX binding inhibition, confirmed. AID 489028. luminescent assay. inhibition, % at 8 µM. shares compounds with Mdm2 MdmX PPI. 10,000 compounds, 55% hits; in the data active means inhibition above about 40%
# FLuc counter: counter-screen for Mdm2/MdmX inhibitors: full-length luciferase. shares compounds with Mdm2 MdmX PPI. SaOS-2 full-length luciferase counterscreen, luminescence. inhibition, % at 8 µM. 6,200 compounds, 77% hits;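 active means mean inhibition at 8 µM reaching about 37%, which flags the compound as non-specific, limit read from the data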;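 further: p53-null SaOS-2 cells with luciferase driven by a doxycycline-inducible promoter; compound on cells about two nights before reading with doxycycline added after day one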
# * hit, by the source's call; x = not tested or not shown. A selection: hits, their analogues and other compounds. The true share with any hit is near 3.7%.
SMILES,XBP1 UPR activ,Beta2AR agonist,Mdm2 MdmX PPI,Mdm2 ligase inh,Dynein cargo inh,UPR CHOP act,Mdm2-MdmX conf,FLuc counter
Cc1ccc(S(=O)(=O)N(C)c2ccc(C(=O)Nc3ccccc3C(=O)N3CCOCC3)cc2)cc1,-6.0,-1.6,-6.8,x,x,-0.9,x,x
CCOc1ccc(NC(=O)COC(=O)c2cc(C)oc2C)cc1,-4.0,0.2,12.7,x,x,-0.7,x,x
CCn1cc2nc(SCC(=O)Nc3ccc(OC)c(OC)c3)n(Cc3ccc(OC)cc3)c(=O)c2n1,-2.0,-9.0,-17.3,x,x,-0.6,x,x
C=C(C)Cn1c(SCC)nc2ccccc2c1=O,1.0,-7.0,9.3,10.1,-0.121,0.7,x,x
COC(=O)Nc1sccc1C(=O)Nc1sccc1C(=O)OC,0.1,2.6,60.9*,-0.1,-0.35,-0.2,12.2,x
CC(C)C[C@H]1CNC(=O)C(=O)N1C[C@H](C)NC(=O)Cc1ccccc1,0.1,1.7,-27.2,x,x,-0.5,x,x
NC(=O)CC(NC(=O)Cc1ccc(Br)cc1)c1ccc(N2CCC(Cc3ccccc3)CC2)c([N+](=O)[O-])c1 (stereo unspecified),-0.5,8.6,71.1*,11.7,-0.007,-1.7,54.6*,48.2*
O=[N+]([O-])c1cc(Cl)cc(/C=N/Nc2nc3ccccc3s2)c1O,-1.6,11.3,79.7*,6.8,0.0796,1.0,-0.9,x
c1ccc(-c2cc3c(ccc4nonc43)nn2)cc1,1.1,-16.9,-30.7,3.8,-0.835,3.5,x,x
COc1ccc(CCNC(=O)C2(C)CCC(=O)N2Cc2ccc(C)cc2)cc1OC (stereo unspecified),-2.2,7.1,-29.4,x,x,-0.9,x,x
COC(=O)CNC(=O)COC(=O)/C=C/c1ccc2ccccc2n1,-4.2,-2.5,21.4,-37.6,-1.12,1.5,x,x
CC(C)c1ccc(OCC(=O)Nc2ccccc2C(=O)N2CCOCC2)cc1,-3.3,-0.8,23.1,x,x,-0.4,x,x
COc1cc(C(C)=O)ccc1OCC(=O)Nc1cc(S(=O)(=O)N2CCOCC2)ccc1N1CCCC1,x,-2.1,x,x,x,x,x,x
O=C1COc2ccc(S(=O)(=O)Nc3cccc(Cl)c3)cc2N1,-3.1,3.4,23.3,x,x,2.7,x,x
Cc1noc(C)c1CSc1nc2[nH]ncc2c(=O)n1-c1ccccc1,10.5,0.8,69.2*,14.3,-0.0305,-1.1,68.3*,61.3*
COC(=O)[C@]1(C)N[C@H](CN(C)S(=O)(=O)c2ccccc2)[C@@H]2C(=O)N(Cc3ccccc3)C(=O)[C@@H]21,-3.1,-14.9,10.5,x,x,-0.9,x,x
O=C(C#Cc1ccccc1)Nc1ccc(F)cc1,2.3,-1.0,38.1,x,x,4.9,x,x
CCOc1ccc(-n2c(C)c(C(C)=O)c3cc(O)ccc32)cc1,-2.3,4.3,53.5*,x,x,-1.1,55.5*,31.2
O=C(Nc1nc(-c2ccccn2)cs1)c1cccc(S(=O)(=O)N2CCOCC2)c1,-2.9,-4.0,77.3*,x,x,8.4,79.3*,33.4
COc1ccccc1[C@]1(C)ON(c2ccccc2C(F)(F)F)C1=O,-7.0,34.7,91.5*,x,x,25.0,77.0*,37.0*
O=C(COc1cc(F)ccc1[N+](=O)[O-])Nc1cccc(S(=O)(=O)NC2=NCCC2)c1,-0.5,4.0,5.4,x,x,-1.2,x,x
COC(=O)c1cc(=O)n(Cc2cccs2)c(=NCc2cccs2)s1,-1.1,-10.9,24.0,-2.3,-0.914,2.1,x,x
O=C(CNC(=O)c1ccc(N2CCCC2=O)cc1)Nc1ccc(F)c(F)c1F,-0.5,2.2,-11.2,x,x,-0.9,x,x
Cn1cc([N+](=O)[O-])c(C(=O)Nc2ccc(C3CCCCC3)cc2)n1,4.5,3.0,59.3*,-4.1,-1.09,3.5,26.8,153.7*
COc1cccc(/C=N/NC(=O)CSCC(=O)Nc2ccccc2)c1O,0.0,2.6,51.8*,1.4,-0.755,-0.7,49.3*,51.4*
SMILES,XBP1 UPR activ,Beta2AR agonist,Mdm2 MdmX PPI,Mdm2 ligase inh,Dynein cargo inh,UPR CHOP act,Mdm2-MdmX conf,FLuc counter
C=CCn1c(SCc2c(C)noc2C)nc2sc3c(c2c1=O)CCCC3,0.1,-6.6,52.3*,-9.3,0.535,-0.5,55.3*,40.9*
COc1ccc(OC)c2sc(N(CCCN(C)C)C(=O)CCS(=O)(=O)c3ccccc3)nc12,-9.5,33.8,82.0*,x,x,-9.0,77.2*,21.1
CCc1ccc(S(=O)(=O)N2CCN(C(=O)c3cccnc3)CC2)cc1,-2.1,-6.3,-0.8,x,x,-1.1,x,x
COc1ccc2nc(C)cc(SCC(=O)N/N=C/c3ccc(O)c(O)c3)c2c1,6.3,17.0,7.5,-6.5,-1.5,0.4,x,x
Cn1c(Oc2ccc3c(c2)OCO3)nc2c1c(=O)n(Cc1ccccc1)c(=O)n2C,1.1,8.8,62.2*,-25.8,-0.597,-2.1,21.9,x
Cc1cc(NC(=O)c2ccccc2)n(-c2nc3ccccc3[nH]2)n1,-0.7,-8.3,38.8,-20.8,-0.0378,4.3,x,x
CCOc1ccc(C(=O)O/N=C(\N)c2ccccn2)cc1,-11.1,4.8,95.0*,x,x,-11.6,86.2*,33.0
Cc1noc(C)c1S(=O)(=O)N(C)C[C@H]1Oc2ccc(NC(=O)NC3CCCCC3)cc2C(=O)N([C@H](C)CO)C[C@@H]1C,-0.6,8.7,10.1,x,x,-1.2,x,x
COc1cc([N+](=O)[O-])cc(/C=N/NC(=O)c2ccc(C)nc2)c1O,-1.9,-1.6,66.9*,-5.2,-0.209,-0.9,54.0*,80.7*
O=C(Nc1ccccc1)c1nc[nH]c1C(=O)NCCCCNC(=O)c1[nH]cnc1C(=O)Nc1ccccc1,3.1,10.4,77.1*,x,x,3.5,45.1*,89.9*
Cc1ccc(OCCSCc2nnc(NC(=O)Nc3cccc(Cl)c3)s2)cc1,7.1,3.6,91.5*,-5.3,-0.541,3.3,81.6*,96.7*
Cc1ccc(C(=O)NNC(=O)CCCCC(=O)NNC(=O)c2ccc(C)cc2)cc1,3.2,-2.9,-3.6,x,x,0.2,x,x
COc1ccc2sc(N(CCN(C)C)C(=O)c3ccc4ccccc4c3)nc2c1,-5.5,2.2,-1.1,x,x,0.0,x,x
CC1CCC(NC(=O)C2CCC(CNS(=O)(=O)c3cccc4nsnc34)CC2)CC1 (stereo unspecified),-0.4,-3.7,56.5*,-7.2,-0.144,0.0,-5.0,x
